Experimental data: ChEMBL document CHEMBL1143580 (J Med Chem, 2005); call rule not given here

Experiments:
Rattus norvegicus [1] = species: Rattus norvegicus; test: Amount of cAMP level in rat neostriatal membranes after incubation at 100 uM; format: functional
In short: (§1)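 Rat striatal membranes; adenylyl cyclase reaction in 0.1 M Tris-HCl pH 8.3, 10 mM MgCl2, 0.1 M KCl, 37 °C, 60 min; compounds at 1, 10, 100 µM. Stopped with HCl (final 0.01 M) plus 5 min boiling, centrifuged, filtered. cAMP quantified by reverse-phase HPLC at 254 nm against standards, confirmed by cAMP EIA; pmol/mg protein, mean ± SEM of triplicates.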

Rattus norvegicus [2] = species: Rattus norvegicus; test: Amount of cAMP level in rat neostriatal membranes after incubation at 10 uM; format: functional; in short: as §1
Rattus norvegicus [3] = species: Rattus norvegicus; test: Amount of cGMP level in rat neostriatal membranes after incubation at 1.0 uM; format: functional
In short: (§2)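 Rat striatal membranes in 0.1 M phosphate buffer pH 7.0 with MgCl2 and 2.25 mM IBMX at 37 °C; reaction started with 54 µM GTP, 60 min at 37 °C; compounds at 0.1, 1.0, 10 µM. Stopped with HCl, boiled 5 min, centrifuged, filtered; cGMP measured by reverse-phase HPLC at 254 nm against standards, confirmed by cGMP EIA; mean ± SEM of triplicates.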

Rattus norvegicus [4] = species: Rattus norvegicus; test: Amount of cGMP level in rat neostriatal membranes after incubation at 0.1 uM; format: functional; in short: as §2
Rattus norvegicus [5] = species: Rattus norvegicus; test: Amount of cGMP level in rat neostriatal membranes after incubation at 10 uM; format: functional; in short: as §2
Rattus norvegicus [6] = species: Rattus norvegicus; test: Amount of cAMP level in rat neostriatal membranes after incubation at 1 uM; format: functional; in short: as §1
[7] = molecular target: Adenylate cyclase type 2 (Rattus norvegicus) (UniProt P26769); test: Inhibition of basal striatal adenylyl cyclase activity in rat neostriatal membrane at 100 uM; format: functional, cell membranes
Sequence of Adenylate cyclase type 2 (Rattus norvegicus) (P26769 whole entry): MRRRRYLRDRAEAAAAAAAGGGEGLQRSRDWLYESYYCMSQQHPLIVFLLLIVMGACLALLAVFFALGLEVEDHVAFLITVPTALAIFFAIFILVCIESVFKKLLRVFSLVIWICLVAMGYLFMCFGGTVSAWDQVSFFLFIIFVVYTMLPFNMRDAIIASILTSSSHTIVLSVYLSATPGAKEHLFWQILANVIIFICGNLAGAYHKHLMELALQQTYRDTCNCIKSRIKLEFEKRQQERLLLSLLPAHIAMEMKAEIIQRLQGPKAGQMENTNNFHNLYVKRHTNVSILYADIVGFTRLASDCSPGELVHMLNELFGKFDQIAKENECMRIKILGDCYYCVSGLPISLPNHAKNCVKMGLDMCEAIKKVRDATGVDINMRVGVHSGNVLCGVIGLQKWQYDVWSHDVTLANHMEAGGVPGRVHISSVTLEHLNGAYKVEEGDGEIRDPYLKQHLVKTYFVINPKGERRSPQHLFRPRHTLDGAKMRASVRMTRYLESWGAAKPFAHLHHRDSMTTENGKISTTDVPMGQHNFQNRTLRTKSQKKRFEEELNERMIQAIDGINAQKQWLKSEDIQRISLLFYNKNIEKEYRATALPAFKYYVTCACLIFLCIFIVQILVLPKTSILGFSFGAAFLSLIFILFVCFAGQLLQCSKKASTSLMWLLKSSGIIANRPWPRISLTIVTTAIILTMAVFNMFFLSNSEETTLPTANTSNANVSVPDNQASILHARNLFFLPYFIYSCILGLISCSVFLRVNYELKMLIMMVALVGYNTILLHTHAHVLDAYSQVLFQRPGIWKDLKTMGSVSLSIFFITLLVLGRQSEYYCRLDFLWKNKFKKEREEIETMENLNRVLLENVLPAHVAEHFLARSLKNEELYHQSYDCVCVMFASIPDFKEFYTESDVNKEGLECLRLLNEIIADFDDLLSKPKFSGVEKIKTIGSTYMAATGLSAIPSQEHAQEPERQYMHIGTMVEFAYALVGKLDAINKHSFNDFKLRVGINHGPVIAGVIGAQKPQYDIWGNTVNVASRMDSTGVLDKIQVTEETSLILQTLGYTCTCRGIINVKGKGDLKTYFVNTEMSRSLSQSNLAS
In short: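 Rat striatal membranes incubated 60 min at 37 °C in 0.1 M Tris-HCl pH 8.3, 10 mM MgCl2, 0.1 M KCl. Reaction stopped with HCl (0.01 M final) and 5 min boiling. Filtered supernatant analysed for cAMP by reverse-phase HPLC at 254 nm against standards, confirmed by cAMP EIA. Tested at 1, 10 and 100 µM. Triplicates reported as mean ± SEM.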

[8] = Inhibitory constant for [3H]YM-09151-2 binding to Dopamine receptor D2-like in porcine striatal membranes; format: cell membranes, Sus scrofa, Striatum, Membrane
Rattus norvegicus [9] = species: Rattus norvegicus; test: Amount of cGMP in rat neostriatal membranes after incubation at 10 uM; format: functional; in short: as §2
Rattus norvegicus [10] = species: Rattus norvegicus; test: Amount of cGMP in rat neostriatal membranes after incubation at 0.1 uM; format: functional; in short: as §2
Rattus norvegicus [11] = species: Rattus norvegicus; test: Amount of cGMP in rat neostriatal membranes after incubation at 1.0 uM; format: functional; in short: as §2
Rattus norvegicus [12] = species: Rattus norvegicus; test: Decrease of basal cAMP concentration mediated by striatal adenylyl cyclase activity in rat neostriatal membrane at 100 uM; format: functional; in short: as §1
[13] = Inhibitory constant for [3H]YM-09151-2 binding to Dopamine receptor D2-like in porcine striatal membranes; NA= not active until 1e-5M; format: cell membranes, Sus scrofa
[14] = Inhibitory constant for Dopamine receptor D1-like
[15] = Inhibitory constant for Dopamine receptor D2-like

| SMILES | cGMP content (pmol/mg protein) (Rattus norvegicus [3]) | cGMP content (pmol/mg protein) (Rattus norvegicus [4]) | cGMP content (pmol/mg protein) (Rattus norvegicus [5]) | Ki [8] | further results |
| --- | --- | --- | --- | --- | --- |
| CCCN(CCc1ccccc1)CCc1cccc(O)c1 | 7.45 | 10.4 | 3.78 | – | cAMP content (pmol/mg protein) (Rattus norvegicus [1]): 79.3; cAMP content (pmol/mg protein) (Rattus norvegicus [2]): 93.1; cAMP content (pmol/mg protein) (Rattus norvegicus [6]): 104; inhibition [7]: 25% |
| C=CCN(C)[C@@H]1Cc2cc(O)c(F)cc2[C@H]1c1ccccc1 | – | – | – | 640 nM | – |
| CCCN(CCC)[C@@H]1Cc2cc(F)c(O)cc2[C@H]1c1ccccc1 | 7.32 | 11.6 | 4.37 | 920 nM | – |
| COc1cc2c(cc1F)[C@@H](c1ccccc1)[C@H](N)C2 | – | – | – | 12000 nM | – |
| NCCc1ccc(O)c(O)c1 | 6.15 | 11.7 | 4.02 | – | cAMP content (pmol/mg protein) (Rattus norvegicus [1]): 85.6; cAMP content (pmol/mg protein) (Rattus norvegicus [2]): 89.8; cAMP content (pmol/mg protein) (Rattus norvegicus [6]): 95.1 |
| CCCN(C)[C@@H]1Cc2cc(OC)c(F)cc2[C@H]1c1ccccc1 | 4.96 | 11.2 | 3.78 | 270 nM | cAMP content (pmol/mg protein) (Rattus norvegicus [1]): 84.6; cAMP content (pmol/mg protein) (Rattus norvegicus [2]): 103; cAMP content (pmol/mg protein) (Rattus norvegicus [6]): 105 |
| CCCN(CCC)[C@@H]1Cc2cc(F)c(OC)cc2[C@H]1c1ccccc1 | 6.97 | 10.6 | 5.79 | 170 nM | – |
| CN[C@@H]1Cc2cc(F)c(OC)cc2[C@H]1c1ccccc1 | – | – | – | 2600 nM | – |
| N[C@@H]1Cc2cc(O)c(F)cc2[C@H]1c1ccccc1 | – | – | – | 15000 nM | – |
| CN1CCc2cc(Cl)c(O)cc2[C@@H](c2ccccc2)C1 | – | – | – | – | cGMP content (pmol/mg protein) (Rattus norvegicus [9]): 6.15; cGMP content (pmol/mg protein) (Rattus norvegicus [10]): 11.5; cGMP content (pmol/mg protein) (Rattus norvegicus [11]): 6.62 |
| Oc1cc2c(cc1O)C(c1ccccc1)CNCC2 (stereo not drawn) | 17.4 | 12.4 | 18.2 | – | – |
| C=CCN(C)[C@@H]1Cc2cc(OC)c(F)cc2[C@H]1c1ccccc1 | – | – | – | 310 nM | – |
| C=CCN(C)[C@@H]1Cc2cc(F)c(OC)cc2[C@H]1c1ccccc1 | – | – | – | 640 nM | – |
| CN(C)[C@@H]1Cc2cc(F)c(O)cc2[C@H]1c1ccccc1 | – | – | – | 4500 nM | – |
| CCCN(CCC)[C@@H]1Cc2cc(OC)c(F)cc2[C@H]1c1ccccc1 | – | – | – | 550 nM | – |
| COc1cc2c(cc1F)C[C@@H](N)[C@@H]2c1ccccc1 | – | – | – | 17000 nM | – |
| CCCN(C)[C@@H]1Cc2cc(F)c(O)cc2[C@H]1c1ccccc1 | 5.79 | 10.9 | 1.78 | 650 nM | cAMP content (pmol/mg protein) (Rattus norvegicus [1]): 74.4; cAMP content (pmol/mg protein) (Rattus norvegicus [2]): 93; Decrease (Rattus norvegicus [12]): 30%; cAMP content (pmol/mg protein) (Rattus norvegicus [6]): 103 |
| CN[C@@H]1Cc2cc(F)c(O)cc2[C@H]1c1ccccc1 | – | – | – | 5100 nM | – |
| CCCN(C)[C@@H]1Cc2cc(F)c(OC)cc2[C@H]1c1ccccc1 | 6.86 | 10.4 | 3.9 | 480 nM | – |
| COc1cc2c(cc1F)[C@@H](c1ccccc1)[C@H](N(C)C)C2 | – | – | – | 4300 nM | – |
| Br.CN(C)[C@@H]1Cc2cc(O)c(F)cc2[C@H]1c1ccccc1 | – | – | – | – | Ki [13]: Not Active |
| C=CCN(C)[C@@H]1Cc2cc(F)c(O)cc2[C@H]1c1ccccc1 | – | – | – | 960 nM | – |
| CN[C@@H]1Cc2cc(OC)c(F)cc2[C@H]1c1ccccc1 | – | – | – | 3100 nM | – |
| COc1cc2c(cc1F)C[C@@H](N(C)C)[C@@H]2c1ccccc1 | – | – | – | 1900 nM | – |
| N[C@@H]1Cc2cc(F)c(O)cc2[C@H]1c1ccccc1 | – | – | – | 19000 nM | – |
| CCN1CCCC1CNC(=O)c1cc(S(N)(=O)=O)ccc1OC (stereo not drawn) | 17.3 | 12.5 | 17.7 | – | – |
| CN1CCc2cc(F)c(O)cc2C1C1(c2ccccc2Cl)CC1 (stereo not drawn) | – | – | – | – | Ki [14]: 0.18 nM; Ki [15]: 450 nM |
| CCCN(CCC)[C@@H]1Cc2cc(O)c(F)cc2[C@H]1c1ccccc1 | – | – | – | 12000 nM | – |
| CN[C@@H]1Cc2cc(O)c(F)cc2[C@H]1c1ccccc1 | – | – | – | 4300 nM | – |
| CCCN(C)[C@@H]1Cc2cc(O)c(F)cc2[C@H]1c1ccccc1 | 7.45 | 11.5 | 5.56 | 240 nM | – |
